Compound activity deposited in PubChem BioAssay by several laboratories.
Ecoli WT expand: growth inhibitors of wild-type E. coli, primary screen, strain BW25113, expanded library, OD600; growth inhibition, % at 100 µM; OD600 absorbance; 0.15% of 98,000 active;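 active means growth inhibition above about 50% at one test dose, limit read from the data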;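 further: growth measured after 20 h incubation at 37 °C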
M1 antagonist: antagonists of rat M1 muscarinic receptor | B-score at 10 µM | 3.4% of 64,000 active | AID 628, 2007 | CHO-M1 cells, Fluo-4 calcium, ACh EC80 antagonist mode; hits give low values;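 active means calcium fluorescence response, raw or row-and-column corrected B-score, differing from the plate sample mean either way at a set confidence level, mostly lower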
Target sequence (P08482 whole entry, looked up): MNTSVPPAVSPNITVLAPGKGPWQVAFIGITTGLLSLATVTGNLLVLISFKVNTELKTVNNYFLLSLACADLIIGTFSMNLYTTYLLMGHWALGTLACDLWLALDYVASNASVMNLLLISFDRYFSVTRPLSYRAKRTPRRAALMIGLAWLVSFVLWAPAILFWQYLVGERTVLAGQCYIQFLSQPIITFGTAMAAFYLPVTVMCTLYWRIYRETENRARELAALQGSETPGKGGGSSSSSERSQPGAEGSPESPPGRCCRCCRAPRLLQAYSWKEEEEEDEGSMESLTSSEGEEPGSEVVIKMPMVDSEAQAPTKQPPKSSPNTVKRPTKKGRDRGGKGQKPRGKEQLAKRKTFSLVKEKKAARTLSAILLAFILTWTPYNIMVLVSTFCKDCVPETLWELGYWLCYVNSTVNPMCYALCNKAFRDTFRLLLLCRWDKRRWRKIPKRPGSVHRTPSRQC
tolC growth inh: growth inhibitors of E. coli tolC mutant, primary screen, strain BW25113 ΔtolC::kan, 384-well; OD615; growth inhibition, % at 10 µM (by protocol); 2.2% of 65,000 active; AID 573, 2007;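 active means growth inhibition at or above a cutoff equal to the mean over every tested compound plus 3 SD, cut at about 60% in these data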;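 further: growth measured after 20 h incubation at 37 °C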
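signal = optical density read at 615 nm | test system = E. coli ΔtolC::kan strain BW25113 | timing = 20 h compound exposure of bacteria at 37 °C | buffer or medium = LB medium plus 50 µg/mL kanamycin | compound dosing = 10 µM final, single dose | evaluation = % inhibition of E. coli growth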
BAP1 inh: inhibitors of BAP1 deubiquitinase, primary screen, biochemical, Ub-AMC fluorescence, kinetic. Ubiquitin carboxyl-terminal hydrolase BAP1 (Homo sapiens), Q92560. recombinant BAP1, Ub-AMC hydrolysis fluorescence kinetic; hits give low values. calls only at 20 µM. 0.48% of 72,000 active. AID 436, 2006;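 active means activity remaining at or below 50% of control, provided the compound also passes the data quality filters; inactive means the rest, including low values that fail the filters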;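 further: 100% = DMSO wells rate and 0% = substrate alone blank rate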
M1 ag: M1 muscarinic receptor agonists, primary screen, CHO-M1 cells, Fluo-4 calcium, agonist mode. Muscarinic acetylcholine receptor M1. Fluo-4 calcium fluorescence; hits give high values. B-score at 10 µM. 3% of 64,000 active;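 active means fluorescence rise, raw or as B-score row- and column-corrected plate score, outside the 99.7% band of its plate's samples, either direction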
Hsp90 inh: tumor Hsp90 inhibitors, primary screen, cell lysate, fluorescence polarization, NCI-N417 lysate. AID 429, 2006. Cy3B-geldanamycin FP displacement. inhibition, % at 30 µM. 0.35% of 64,000 active;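 active means inhibition above 50%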;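 further: 0% = tracer plus lysate wells and 100% = tracer alone without lysate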
M1 antag conf: rat M1 muscarinic receptor antagonists, confirmation, CHO cells, Fluo-4 calcium, duplicate | shares compounds with M1 antagonist | ACh EC80 antagonism; hits give low values | calcium response (max-min fluorescence) at 10 µM | 43% of 1,700 active;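 active means calcium response below the same-plate mean of wells given acetylcholine alone at its 80%-effect dose, minus 3 SD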;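 further: raw fluorescence intensity difference in arbitrary instrument units and not normalized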
mGluR4 antag: human mGluR4 response to M1 antagonist hits, M1 allosteric modulator project, cell-based, antagonist mode, secondary assay 1; shares compounds with M1 antagonist; CHO-mGluR4 calcium flux, Fluo-4 fluorescence, glutamate EC80; hits give low values; fluorescence response (max-min) at 10 µM; 0.9% of 1,700 active; AID 678, 2007;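 active means fluorescence response below the plate's average for near-maximal glutamate wells, less 3 SD of those wells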;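 further: raw unnormalized fluorescence span taken in the window right after glutamate addition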
Active calls of the source: *; i = inactive; nt = no result given. An excerpt weighted towards active compounds, which were near 5.1% of everything screened.

SMILES | Ecoli WT expand | M1 antagonist | tolC growth inh | BAP1 inh | M1 ag | Hsp90 inh | M1 antag conf | mGluR4 antag
N#Cc1nc(COc2ccccc2)oc1N1CCCCC1 | -2 | -0.23 | 12 | i | 0.045 | 0 | nt | nt
CCCCNS(=O)(=O)c1ccc2nc(SCC(=O)Nc3sccc3C#N)[nH]c2c1 | 1 | -3.1* | 51 | i | 0.58 | -5 | 523 | 204
COCCn1c(SCC(=O)N2CCCc3ccccc32)nc2ccccc2c1=O | -9 | -1.9* | 39 | nt | -0.12 | 0 | 589 | 254
COc1cc(NC(=O)c2c(F)c(F)c(F)c(F)c2F)c(OC)cc1Cl | 2 | -2.9* | -26 | i | -0.11 | 3 | 529 | 148*
COc1ccc2nc(NC(=O)CSc3nnc(-c4ccoc4C)n3C)sc2c1 | -14 | -11* | -10 | i | -0.31 | 2 | 492 | 185
COc1ccc(S(=O)(=O)N(CCc2ccccc2)CC(=O)O)cc1C | -7 | nt | nt | nt | nt | nt | nt | nt
CCCc1cc(=O)oc2cc(C)cc(OC(=O)c3ccco3)c12 | -7 | -2.9* | 13 | i | -0.29 | -5 | 551 | 205
CC1=C(C(=O)OCc2ccccc2)C(c2ccccc2Br)C2=C(CC(c3ccccc3)CC2=O)N1 (stereo not given) | nt | nt | nt | i | nt | nt | nt | nt
COC(=O)C1=C(C)NC(=O)NC1c1cn(-c2ccccc2)nc1-c1cccs1 (stereo not given) | 2 | -2.7* | 9 | nt | -1.1 | nt | 429 | 203
CCc1cccc(C)c1NC(=O)CSc1nnc(-c2cc3cc(Br)ccc3o2)n1CC | -6 | -2.8* | 17 | i | -0.75 | -1 | 584 | 246
CC1=C(C(=O)OCCOc2ccccc2)C(c2ccccc2F)C2=C(CC(C)(C)CC2=O)N1 (stereo not given) | nt | nt | nt | i | nt | nt | nt | nt
CCOc1cc2[nH]c(=O)n(CCCCCC(=O)NCc3ccco3)c(=O)c2cc1OCC | -7 | nt | nt | nt | nt | nt | nt | nt
CCOC(=O)Cn1c(=O)oc2cc(S(=O)(=O)NCCc3ccc(OCC)c(OCC)c3)ccc21 | 3 | -2.3* | 2 | i | -0.15 | -2 | 650 | 198
CCc1ccc(NC(=NS(=O)(=O)c2ccc(C)cc2)Nc2nc(C)cc(C)n2)cc1 | nt | nt | nt | i | nt | nt | nt | nt
COc1cccc(C(=O)OC(C)CN2CCCC2)c1 (stereo not given) | 1 | -2.3 | -17 | i | 1 | -7 | nt | nt
COc1cc(C2NC(=O)NC(C)=C2C(=O)OCC(C)C)cc(Cl)c1O (stereo not given) | nt | nt | nt | i | nt | nt | nt | nt
CCCCNS(=O)(=O)c1ccc2nc(SCC(=O)c3ccccc3OC)[nH]c2c1 | -10 | nt | nt | nt | nt | nt | nt | nt
CCN1CCCC1CNCc1ccc(Cl)cc1Cl (stereo not given) | 11 | -3.1* | 8 | i | -0.26 | -6 | 529* | 231
O=C(c1ccc(COc2ccccc2Br)cc1)N1CCCCC1 | -3 | nt | nt | nt | nt | nt | nt | nt
COc1cc(OC)c(NC(=O)CCNS(=O)(=O)c2cc(Br)cnc2N)cc1Cl | 6 | -6.9* | 7 | i | 0.24 | 1 | 549 | 253
O=C(Oc1ccc(F)cc1)c1cccc([N+](=O)[O-])c1 | nt | nt | nt | i | nt | nt | nt | nt
CC1Oc2ccccc2N(CC(=O)c2ccccc2)C1=O (stereo not given) | -1 | 0.24 | -4 | i | 0.56 | -2 | nt | nt
Cc1cc(=O)[nH]c(=S)n1-c1ccccc1 | -15 | -1.2* | -23 | i | -0.13 | 1 | 653 | 229
CN(C(=O)CSc1nc2ccccc2n1CCc1ccccc1)C1CCS(=O)(=O)C1 (stereo not given) | -7 | -10* | 13 | i | 1.4 | 4 | 449 | 203
NC(=O)c1cc2cc(Cl)ccc2oc1=Nc1ccc(F)cc1 | nt | nt | nt | i | nt | nt | nt | nt
SMILES | Ecoli WT expand | M1 antagonist | tolC growth inh | BAP1 inh | M1 ag | Hsp90 inh | M1 antag conf | mGluR4 antag
Cc1ccc(-c2nn(CC(=O)NCCN3CCOCC3)c(=O)c3ccccc23)cc1 | 10 | -2.5* | 4 | i | 1.9 | -3 | 657 | 220
O=C(CSc1ccc2c(c1)OCCO2)Nc1ccc(Cl)cn1 | -1 | -3.2* | -2 | i | -2.5 | 5 | 485 | 224
CCOC(=O)N1CCC(NC(=O)c2sc3nc4n(c(=O)c3c2C)CCCC4)CC1 | 4 | -2.6* | -10 | i | 0.58 | 1 | 612 | 279
CC1(C)C(C=C(Cl)Cl)C1C(=O)Nc1ccccc1C(F)(F)F (stereo not given) | nt | nt | nt | i | nt | nt | nt | nt
CCOC(=O)c1nnc2cc(-c3ccccc3)nn2c1C | 5 | -2.6* | 8 | i | 0.79 | -3 | 640 | 231
CCCNC(=O)C1=C(C)C(=O)OC12CCC(C)CC2 (stereo not given) | 8 | -2.2* | -16 | i | 0.2 | -3 | 602 | 225
CN1CCN(C(=O)c2ccc(COc3ccc(Cl)cc3Cl)cc2)CC1 | 6 | -2.7* | 38 | i | -1.2 | -1 | 529 | 228
COc1ccc(C2C(C(=O)c3sc(C)nc3C)=C(O)C(=O)N2CCN(C)C)cc1 (stereo not given) | -14 | -11* | 2 | i | -0.071 | 0 | 663 | 242
CCn1c(C2CC(=O)N(c3ccc(C)c(C)c3)C2)nc2ccccc21 (stereo not given) | nt | -0.35 | 22 | i | 0.81 | -2 | nt | nt
O=C(Nc1nc(-c2ccc(S(=O)(=O)N3CCCC3)cc2)cs1)C1COc2ccccc2O1 (stereo not given) | -5 | -8.7* | 17 | nt | -1.9 | -6 | 559 | 206
N=c1sccn1CC(=O)Nc1cccc(Oc2ccccc2)c1 | 16 | -2.4* | 7 | i | 0.88 | -7 | 381* | 238
O=S(=O)(CCN1CCN(C(c2ccccc2)c2ccccc2)CC1)C(F)(F)F | 20 | -3.8* | 0 | i | -0.38 | -3 | 387* | 203
O=C(Nc1ccccc1)C1=C(O)CC(c2ccco2)CC1=Nc1ccccc1 (stereo not given) | -1 | -0.37 | 12 | i | -0.091 | 1 | nt | nt
O=C(CCNS(=O)(=O)c1cccc2nsnc12)N1CCN(c2ccccn2)CC1 | 4 | -2* | -10 | i | -0.3 | 0 | 42* | 242
COc1ccc(Cc2nnc(NC(=O)Nc3ccc(Cl)cc3)s2)cc1OC | nt | nt | nt | i | nt | nt | nt | nt
O=c1cc(-c2ccccc2)c2ccc(O)c(CN3CCCCC3)c2o1 | 0 | -0.7 | 23 | i | -1.3 | -4 | nt | nt
CC(CN1CCCCC1)OC(=O)c1ccc2c(c1)OCO2 (stereo not given) | -2 | -2.7* | -10 | i | 1.1 | -14 | 457 | 221
